Screening data as filed in PubChem BioAssay.
WT yeast gro inh – growth inhibition of WT strain, primary screen, mitochondrial fusion inhibitor project, WT and mutant strains, chemical genetic. mitochondrial fusion phenotypic screen. inhibition, % at 10 µM. 2.1% of 190,000 active; in the data active = inhibition above about 58%; tested in S. cerevisiae
Diaphorase act – compounds boosting diaphorase resazurin reduction – biochemical, uHTS, resorufin fluorescence, counter-screen for diaphorase-coupled primary assays, primary screen; Diaphorase/resazurin coupled assay, 16 min; active compounds read high; 1 = vehicle wells, 0 = NADH-free wells; activation factor at 20 µM; 0.005% of 190,000 active;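 active = diaphorase activity raised at least twofold by the compound at 20 µM; inactive = activation factor below 2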
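Measured by – red resorufin fluorescence at 544/590 nm excitation/emission · Test system – Clostridium kluyveri diaphorase, purified enzyme · Incubation – reaction time 16 min, room temperature · Buffer or medium – 50 mM HEPES pH 7.4 with 4.542 mM MgCl2, 0.005% Tween 20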
Diaphorase inh – diaphorase inhibitors and chemical oxidizers, primary screen, counter-screen for diaphorase-coupled primary assays, biochemical, uHTS, resorufin fluorescence; diaphorase resazurin-to-resorufin fluorescence, NADH, 16 min; bacterial (C. kluyveri) enzyme, not human; inhibition, % at 20 µM; 0.69% of 190,000 active; AID 1217, 2008;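 active = primary screen inhibition at 20 µM above a set limit, cut at about 50% in these data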;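 note: plate controls were DMSO with full reaction for no effect and wells lacking NADH for full effect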
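Detection: fluorescence of resorufin formed from resazurin, Ex 544/Em 590 nm; test system: Clostridium kluyveri diaphorase enzyme; amount: 0.14 U/mL diaphorase, enzyme working solution; times: 16-min room-temperature incubation before reading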
G6PDH CS – L. mesenteroides G6PDH inhibitors, counter-screen for G6PDH-coupled screening assays, biochemical, Leuconostoc mesenteroides enzyme; glucose-6-phosphate dehydrogenase [Leuconostoc mesenteroides]; Purified L. mesenteroides G6PDH, diaphorase/resazurin coupled fluorescence, 45 min; inhibition, % at 5 µM; 0.12% of 200,000 active; AID 1020, 2008
Lmaj promast – Leishmania major promastigote growth inhibition, primary screen. Leishmania major promastigotes, resazurin fluorescence viability. inhibition, % at 10 µM. 9% of 200,000 active. AID 1063, 2008;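 note: promastigotes grown with compound for 44 hours at 28 °C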
Starred values were filed as active, the others as inactive; . = no result given. The list is not random: actives were taken first. Their share in the collection is about 11%. Cut-off read from the data, not from the text of the source, unless noted: active = inhibition above about 50%; inactive = the rest.

SMILES	WT yeast gro inh	Diaphorase act	Diaphorase inh	G6PDH CS	Lmaj promast
Cc1ccc(-n2ncc(C(=O)Nc3cc(Cl)cc(Cl)c3)c2C2CCNCC2)cc1C	18.4	1	2.2	7.9	100.6*
CN(C)CCCN(C(=O)c1ccc(Br)s1)c1nc2cc3c(cc2s1)OCO3	55.3	1.1	-7.0	1.8	74.5*
CCN(CC)S(=O)(=O)c1cccc(NC(=O)CCSc2ccc(Cl)cc2)c1	24.1	0.8	19.3	7.2	30.4
CCCCOC(=O)c1nc[nH]c1C(=O)OCCCC	-18.3	1	4.6	5.9	-0.2
CCCCNC(=S)NNC(=O)c1ccc(Br)o1	0.0	1.1	-10.7	-1.8	-6.4
Cc1cccc(-n2ncc3c(NCc4cccs4)ncnc32)c1	10.7	0.8	23.5	3.5	96.7*
Cc1c(Cl)cccc1NC(=S)NCCC(c1ccccc1)c1ccccc1	78.4*	1.1	-9.3	6.1	42.7
COc1ccc(C2C(C#N)=C(N)Oc3c2sc2nc(C)cc(C)c32)cc1 (stereo not drawn)	10.7	0.9	6.7	3.3	100.5*
Cc1ccsc1C(=O)N1CCCC(CCC(=O)NCc2ccccc2F)C1 (stereo not drawn)	-1.0	1	-1.0	5.8	1.3
Cc1cccc(-n2ncc3c(NCc4ccccc4)ncnc32)c1	9.5	0.8	15.7	-22.3	-4.8
C=CCc1ccccc1OCCCCN1CCCC1	-17.4	0.9	12.8	-1.3	76.7*
CC1(C)CC2(CCO1)OC(=O)CC2C(=O)NCc1ccccc1 (stereo not drawn)	4.3	0.9	10.5	0.8	-3.0
CCCCOc1ccccc1/C=N/NC(=O)CC#N	2.8	0.9	10.2	8.9	-3.0
O=C(O)/C=C/c1cnc2ccccc2n1	-13.4	0.9	13.0	-2.9	-0.1
CCN(CC)c1ccc(NC(=O)c2cccc(C)c2)cc1S(=O)(=O)Nc1ccccc1OC	9.1	0.8	16.1	-14.0	96.9*
CCOc1cc(N2CCOCC2)c(OCC)cc1NC(=O)CN1C(=O)C2C3C=CC(C3)C2C1=O (stereo not drawn)	-7.7	0.9	10.2	-1.6	-6.1
COc1cc(C2/C(=C(/O)c3ccccc3)C(=O)C(=O)N2c2ccccn2)ccc1O (stereo not drawn)	-14.3	0.9	6.7	12.2	-6.8
CCC(C)(C)n1nnnc1C(c1ccc(O)c(OC)c1)N1CCc2ccccc2C1 (stereo not drawn)	7.3	0.9	13.2	2.5	0.8
Oc1ccc(N=Cc2ccc(OCc3ccccc3)cc2)cc1	-2.5	0.5	52.7*	39.4	0.2
Cc1cccc(/C=N/NC(=O)Cn2nc(C)cc2C)n1	-16.0	0.9	9.1	-6.7	-6.6
COc1cc2c(cc1OC)CN(CCC(=O)c1ccc(Br)cc1)CC2	13.2	0.9	6.0	-4.1	60.9*
c1ccc(C(c2ccccc2)c2noc(CN3CCN(C4CCCC4)CC3)n2)cc1	3.9	0.9	8.1	8.8	84.1*
N#CC(c1ccccc1)C1CCN(Cc2ccccc2)CC1 (stereo not drawn)	-8.2	0.9	5.9	3.6	87.6*
CC(C)(C)CC(C)(C)NC(=S)N1CCN(Cc2ccc3c(c2)OCO3)CC1	36.9	1	-2.4	12.0	82.0*
Cc1ccc2cc(C=C(C#N)C#N)c(N3CCCCC3)nc2c1	-12.6	0.8	20.4	1.1	98.7*
SMILES	WT yeast gro inh	Diaphorase act	Diaphorase inh	G6PDH CS	Lmaj promast
CCC(C)(C)n1nnnc1C(c1ccccc1)N1CCc2ccccc2C1 (stereo not drawn)	13.3	0.9	11.9	-11.8	76.8*
O=C(c1ccc(-c2ccccc2)cc1)C1CCCN(Cc2ccncc2)C1 (stereo not drawn)	39.7	1.1	-9.4	15.1	93.4*
COc1ccc(NC(=O)CSc2nnc(Cc3cccs3)n2-c2ccc(C)cc2)cc1	14.8	0.8	20.1	9.8	97.6*
O=C(CS(=O)(=O)c1ccccc1)N1CCc2ccccc21	-2.8	0.8	19.5	14.0	-2.3
CCC(C)(C)c1ccc(OCCCC[n+]2ccccc2)c(C(C)(C)CC)c1	92.6*	1.5	-54.2	9.7	100.4*
Cc1cc(NC(=O)CCC(=O)N(c2ccccc2)C(C(=O)NCC2CCCO2)c2cccnc2)no1 (stereo not drawn)	-23.8	0.9	11.3	1.8	-6.6
NC(=S)n1[nH]c(-c2ccc([N+](=O)[O-])cc2)c(N=Nc2ccc(Cl)cc2)c1=O	78.3*	0.7	31.1	-3.9	97.2*
Cc1ccc(C(NC(=O)C2CCCCC2)c2c(O)ccc3ccccc23)cc1 (stereo not drawn)	-3.8	0.8	17.4	-8.4	97.4*
CCCCOc1ccc(C)cc1CN(CCO)CCO	-5.9	1	1.5	17.0	-1.5
O=C1C2CCCN2C(=O)N1CCCCN1CCN(c2ccccc2)CC1 (stereo not drawn)	-0.1	0.9	5.3	7.7	0.5
O=C(N/N=C/c1ccc([N+](=O)[O-])s1)c1ccccc1Br	7.2	1	2.7	4.0	100.5*
COc1ccc(C(=O)NC(=S)Nc2ccccc2F)cc1	8.0	0.8	19.3	7.7	64.3*
COc1ccc(-c2cnc(SCC(=O)Nc3cc(C)on3)n2Cc2ccco2)cc1	8.4	0.8	16.8	-3.8	2.4
COc1ccc(N2CCN(C(=O)CSc3nnc(COc4cccc5cccnc45)o3)CC2)cc1	-2.8	0.8	18.9	-4.2	6.8
Cc1ccc(OCCOCCNC(C)(C)C)c([N+](=O)[O-])c1	-13.9	1	1.2	2.7	91.8*
CCN1C(=O)C(CC(=O)Nc2ccc(OC)cc2)N(CCCN2CCN(c3ccc(F)cc3)CC2)C1=S (stereo not drawn)	23.5	0.8	20.3	3.5	73.5*
COc1cc2[nH]c(=S)n(Cc3ccc(C)cc3)c(=O)c2cc1OC	4.3	0.9	11.7	4.1	-0.4
CCOC(=O)c1c(C)nc2sc(C(N)=O)c(N)c2c1-c1ccc(OC)cc1	15.5	0.8	19.4	11.0	93.9*
O=C(Nc1cccc(F)c1)c1ccc(-c2ccccc2Cl)o1	76.5*	0.9	9.6	17.8	4.6
CC(C(=O)Nc1ccc(C(=O)O)cc1)N1C(=O)c2ccccc2C1=O (stereo not drawn)	.	0.9	9.4	4.5	-4.5
COC(=O)c1cc(C#N)c(Oc2ccc(F)cc2)nc1C	16.7	0.8	19.6	-0.5	0.6
O=C(CSc1nnnn1-c1ccc(Cl)cc1)N1CCc2ccccc2C1	81.2*	0.9	10.0	0.9	-6.4
COc1ccccc1NC(=O)CNc1ccc(F)c(Cl)c1	-8.5	0.9	14.5	14.8	-2.5
Cc1cc(C(F)F)n2ncc(C(=O)NCc3ccccc3F)c2n1	1.1	1	4.7	-6.6	-3.6
C=CCC(c1ccccc1F)N(CCN1CCOCC1)C(=O)Nc1cccc(Cl)c1 (stereo not drawn)	9.4	0.8	18.1	8.9	93.2*
